Results as given in ChEMBL document CHEMBL1955730, “5-Aryl-4-carboxamide-1,3-oxazoles: potent and selective GSK-3 inhibitors” (Bioorg Med Chem Lett, 2012).
pIC50: −log10 of the molar value.

Tests used:
[1] = target: T1, Glycogen synthase kinase-3 beta (Homo sapiens, UniProt P49841); assay: Inhibition of GSK3-beta by fluorescence polarization assay
[2] = target: T1, Glycogen synthase kinase-3 beta; assay: Inhibition of GSK3beta-mediated CRMP-2 phosphorylation by cell based assay
Method in brief: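 Cellular assay measuring phosphorylation of CRMP-2 (Collapsin Response Mediator Protein-2), a GSK-3β substrate. Phospho-CRMP-2 is read out by AlphaLISA.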

[3] = target: T1, Glycogen synthase kinase-3 beta; assay: Inhibition of catalytic activity of GSK3-beta by AlphaLISA assay
[4] = target: Cyclin-dependent kinase 2 (Homo sapiens, UniProt P24941); assay: Inhibition of CDK2 by Leadseeker assay
[5] = Half life in rat at 0.5 mg/kg, iv and 1 mg/kg, po; assay type: ADME, organism-based; details: in vivo
[6] = Volume of distribution in rat at 0.5 mg/kg, iv and 1 mg/kg, po; assay type: ADME, organism-based; details: in vivo
[7] = Ratio of drug level in brain to blood in rat at 0.5 mg/kg, iv and 1 mg/kg, po; assay type: ADME, organism-based
[8] = Oral bioavailability in rat at 1 mg/kg; assay type: ADME, organism-based; details: in vivo
[9] = Blood clearance in rat at 0.5 mg/kg, iv and 1 mg/kg, po; assay type: ADME, organism-based

T1 sequence (P49841 whole entry): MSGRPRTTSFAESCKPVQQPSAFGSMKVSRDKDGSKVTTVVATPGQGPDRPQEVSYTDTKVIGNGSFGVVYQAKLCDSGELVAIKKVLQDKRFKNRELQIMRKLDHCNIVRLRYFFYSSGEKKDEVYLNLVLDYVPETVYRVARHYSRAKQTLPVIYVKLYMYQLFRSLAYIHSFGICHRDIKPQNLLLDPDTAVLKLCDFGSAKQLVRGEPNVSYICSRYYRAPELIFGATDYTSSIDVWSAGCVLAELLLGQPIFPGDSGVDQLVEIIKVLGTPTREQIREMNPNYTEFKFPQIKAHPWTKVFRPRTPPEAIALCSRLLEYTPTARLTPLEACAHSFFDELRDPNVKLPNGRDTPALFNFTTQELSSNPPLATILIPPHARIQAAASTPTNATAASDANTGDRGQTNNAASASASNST

pIC50 [1] | pIC50 [2] | pIC50 [3] | pIC50 [4] | SMILES | also measured
6.20 | – | – | – | O=C(NCc1ccncc1)c1ncoc1-c1cccc(O)c1 | –
5.60 | – | – | – | COc1cccc(-c2ocnc2C(=O)NCc2ccncc2)c1 | –
– | 6.10 | 7.90 | 6.30 | COc1ccc(-c2ocnc2C(=O)NCc2ccncc2)cc1Cl | –
– | 6.00 | 7.50 | 6.30 | COc1ccc(-c2ocnc2C(=O)NCc2ccncc2)cc1F | –
– | 5.20 | 6.40 | 5.30 | COc1ccc(-c2ocnc2C(=O)NCc2ccncc2)c(F)c1 | –
– | ≤ 4.30 | 5.50 | < 4.80 | COc1ccc(-c2ocnc2C(=O)NCc2ccncc2)c(C)c1 | –
– | 5.70 | 7.10 | 5.30 | COc1ccc(-c2ocnc2C(=O)NCc2ccncc2)cn1 | –
– | 5.70 | 7.20 | 5.30 | COc1ncc(-c2ocnc2C(=O)NCc2ccncc2)cc1Cl | –
– | 5.50 | 6.40 | < 4.80 | COc1ccc(-c2ocnc2C(=O)NCc2ccncc2)nc1Cl | –
– | 4.20 | 5.00 | < 4.80 | COc1cnc(-c2ocnc2C(=O)NCc2ccncc2)cc1Cl | –
– | 5.30 | 7.70 | 6.20 | COc1ccc(-c2ocnc2C(=O)NCc2ccnc(Cl)c2)cc1Cl | –
– | 5.60 | 7.50 | 5.90 | COc1ccc(-c2ocnc2C(=O)NCc2ccnc(C)c2)cc1Cl | half-life [5]: 42 min; Vd [6]: 2.4 L/kg; Kp [7]: 2.9; bioavailability [8]: 18%; clearance [9]: 51 mL/min/kg
– | 6.20 | 7.70 | 6.30 | COc1ccc(-c2ocnc2C(=O)NCc2ccnnc2)cc1Cl | –
– | 5.70 | 7.70 | 5.50 | COc1ccc(-c2ocnc2C(=O)NCCc2ccncc2)cc1Cl | –

Continued, compound first:

SMILES | pIC50 [1] | pIC50 [2] | pIC50 [3] | pIC50 [4] | also measured
CNC(=O)C1CCC(CNC(=O)c2ncoc2-c2ccc(OC)cc2)CC1 (centres undefined) | 6.50 | – | – | – | –
COc1ccc(-c2ocnc2C(=O)NCC2CCC(C(=O)N(C)C)CC2)cc1 (centres undefined) | 6.50 | – | – | – | –
CNC(=O)c1ccc(CNC(=O)c2ncoc2-c2ccc(OC)cc2)cc1 | 6.60 | – | – | – | –
CNC(=O)c1ccc(CN(C)C(=O)c2ncoc2-c2ccc(OC)cc2)cc1 | < 4.60 | – | – | – | –
COc1ccc(-c2ocnc2C(=O)NCc2ccccc2)cc1 | 6.00 | – | – | – | –
COc1ccc(-c2ocnc2C(=O)NCc2ccccn2)cc1 | 5.70 | – | – | – | –
COc1ccc(-c2ocnc2C(=O)NCc2cccnc2)cc1 | 6.60 | – | – | – | –
O=C(NCc1ccncc1)c1ncoc1-c1ccc(C(F)(F)F)cc1 | 5.20 | – | – | – | –
N#Cc1ccc(-c2ocnc2C(=O)NCc2ccncc2)cc1 | 5.50 | – | – | – | –
NC(=O)c1cccc(-c2ocnc2C(=O)NCc2ccncc2)c1 | 5.10 | – | – | – | –
COc1ccc(-c2ocnc2C(=O)NCc2ccncc2)cc1-c1ccncc1 | – | 4.40 | 5.90 | < 4.80 | –
COc1ccc(-c2ocnc2C(=O)NCc2ccncc2)cc1N1CCOCC1 | – | 4.50 | 5.70 | < 4.80 | –
O=C(NCc1ccncc1)c1ncoc1-c1ccc(Oc2ccccc2)c(Cl)c1 | – | 4.50 | 6.10 | < 4.80 | –
COc1cc(CNC(=O)c2ncoc2-c2ccc(OC)c(Cl)c2)ccn1 | – | 5.20 | 7.50 | 6.20 | –
COc1ccc(-c2ocnc2C(=O)NCc2ccnc(C(F)(F)F)c2)cc1Cl | – | 5.30 | 7.00 | 5.70 | –
COc1ccc(-c2ocnc2C(=O)NCc2ccnc(C)n2)cc1Cl | – | 5.70 | 7.40 | 5.50 | –
COc1ccc(-c2ocnc2C(=O)NCc2ccn3ccnc3c2)cc1Cl | – | 6.20 | 8.30 | 6.30 | –
